Series [1] deals with T1, Peroxisome proliferator-activated receptor delta (Mus musculus) (UniProt P35396).
T1 sequence (whole entry): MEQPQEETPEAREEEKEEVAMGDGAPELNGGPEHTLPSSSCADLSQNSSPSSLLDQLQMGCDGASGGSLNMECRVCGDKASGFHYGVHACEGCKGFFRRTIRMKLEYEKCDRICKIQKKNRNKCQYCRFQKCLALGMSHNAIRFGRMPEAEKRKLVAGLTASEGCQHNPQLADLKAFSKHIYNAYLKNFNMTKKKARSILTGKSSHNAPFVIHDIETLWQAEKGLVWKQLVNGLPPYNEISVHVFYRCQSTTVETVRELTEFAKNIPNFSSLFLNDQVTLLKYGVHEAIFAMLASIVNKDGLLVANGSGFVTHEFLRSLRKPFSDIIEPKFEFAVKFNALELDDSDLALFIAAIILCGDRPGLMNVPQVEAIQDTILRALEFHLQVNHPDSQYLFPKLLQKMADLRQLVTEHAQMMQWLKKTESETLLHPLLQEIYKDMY
As to the kind of experiment: Transactivation of PPARdelta in mouse C2C12 cells assessed increase in [14C]oleate beta-oxidation at 10 uM preincubated for 48 hrs followed by [14C]oleate addition during last 2 hrs of incubation period relative to control. The class given is cell-based. The gist of the method:
(§1)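 Fatty acid beta-oxidation was used as the functional read-out. PPARα activity was tested in human hepatoma HuH7 cells and PPARδ activity in mouse myoblast C2C12 cells, at 1, 3, 10 and 30 µM. Values are % beta-oxidation, mean of at least 2 independent experiments run in triplicate, with single-experiment values flagged.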

In series [2] the target is T2, Peroxisome proliferator-activated receptor alpha (Homo sapiens, UniProt Q07869).
T2 sequence (Q07869 whole entry): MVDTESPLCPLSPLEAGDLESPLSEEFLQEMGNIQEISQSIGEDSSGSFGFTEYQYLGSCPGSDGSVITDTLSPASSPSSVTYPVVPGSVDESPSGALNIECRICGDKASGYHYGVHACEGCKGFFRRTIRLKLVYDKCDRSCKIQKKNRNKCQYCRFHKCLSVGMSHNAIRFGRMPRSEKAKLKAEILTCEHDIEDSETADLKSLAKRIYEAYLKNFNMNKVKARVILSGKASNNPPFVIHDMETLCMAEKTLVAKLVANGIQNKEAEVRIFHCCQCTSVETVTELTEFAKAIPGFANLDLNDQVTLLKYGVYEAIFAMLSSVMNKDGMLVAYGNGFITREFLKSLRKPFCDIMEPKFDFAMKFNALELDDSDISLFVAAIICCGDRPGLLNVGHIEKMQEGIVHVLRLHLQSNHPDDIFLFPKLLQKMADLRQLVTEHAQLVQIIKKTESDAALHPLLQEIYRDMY
The experiment in a line: Transactivation of human GAL4-fused PPARalpha LBD expressed in African green monkey COS7 cells co-expressing 5Gal4 pGL3 TK Luc after overnight incubation by luciferase reporter gene assay. The format is cell-based. The gist of the method: (§2)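 Cell-based Gal-4 transactivation assay in COS-7 cells transfected with PPARα, PPARδ or PPARγ ligand-binding domain. EC50 and Emax were derived, with Emax as maximum activation in percent of control. EC50s are means of at least two independent experiments performed in triplicate.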
(A reporter such as luciferase makes a cellular process visible.)

For series [3], the target named is T1, Peroxisome proliferator-activated receptor delta (Mus musculus). As to the kind of experiment: Transactivation of PPARdelta in mouse C2C12 cells assessed increase in [14C]oleate beta-oxidation at 30 uM preincubated for 48 hrs followed by [14C]oleate addition during last 2 hrs of incubation period relative to control. The class given is cell-based. The gist of the method:
as §1

For series [4], the target named is T3, Peroxisome proliferator-activated receptor alpha (Homo sapiens) (UniProt Q07869).
T3 sequence (whole entry): T2 sequence (Q07869 whole entry)
As to the kind of experiment: Transactivation of PPARalpha in human HuH7 cells assessed increase in [14C]oleate beta-oxidation at 10 uM preincubated for 48 hrs followed by [14C]oleate addition during last 2 hrs of incubation period relative to control. The class given is cell-based. A digest of the protocol: as §1

The target in series [5] is T1, Peroxisome proliferator-activated receptor delta (Mus musculus). The experiment in a line: Transactivation of PPARdelta in mouse C2C12 cells assessed increase in [14C]oleate beta-oxidation at 1 uM preincubated for 48 hrs followed by [14C]oleate addition during last 2 hrs of incubation period relative to control. The format is cell-based. The gist of the method:
as §1

The nature of series [6]: Tmax in C57Bl6 mouse at 10 mg/kg, po administered as single oral dose. The format is ADME, organism-based. As to conditions: in vivo. The gist of the method:
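Single oral dose of 10 mg/kg in methyl cellulose vehicle given to C57Bl6 mice. Plasma was sampled over a 24 h period. […]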

For series [7], the target named is T4, Peroxisome proliferator-activated receptor gamma (Homo sapiens, UniProt P37231).
T4 sequence (P37231 whole entry): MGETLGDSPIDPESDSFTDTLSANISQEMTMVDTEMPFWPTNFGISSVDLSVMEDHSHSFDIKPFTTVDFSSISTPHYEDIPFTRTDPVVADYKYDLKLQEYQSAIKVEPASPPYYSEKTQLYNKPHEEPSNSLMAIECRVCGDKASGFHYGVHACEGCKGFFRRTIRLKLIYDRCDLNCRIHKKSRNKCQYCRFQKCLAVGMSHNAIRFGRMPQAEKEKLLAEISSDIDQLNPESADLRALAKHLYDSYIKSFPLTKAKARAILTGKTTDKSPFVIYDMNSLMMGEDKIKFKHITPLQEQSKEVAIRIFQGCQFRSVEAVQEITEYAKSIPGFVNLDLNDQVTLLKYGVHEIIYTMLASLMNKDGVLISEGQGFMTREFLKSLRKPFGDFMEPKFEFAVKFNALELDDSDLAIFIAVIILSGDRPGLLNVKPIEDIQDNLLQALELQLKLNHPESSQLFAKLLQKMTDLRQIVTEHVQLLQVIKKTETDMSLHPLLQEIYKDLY

The target of series [8] is T5, Peroxisome proliferator-activated receptor delta (Homo sapiens, UniProt Q03181).
T5 sequence (Q03181 whole entry): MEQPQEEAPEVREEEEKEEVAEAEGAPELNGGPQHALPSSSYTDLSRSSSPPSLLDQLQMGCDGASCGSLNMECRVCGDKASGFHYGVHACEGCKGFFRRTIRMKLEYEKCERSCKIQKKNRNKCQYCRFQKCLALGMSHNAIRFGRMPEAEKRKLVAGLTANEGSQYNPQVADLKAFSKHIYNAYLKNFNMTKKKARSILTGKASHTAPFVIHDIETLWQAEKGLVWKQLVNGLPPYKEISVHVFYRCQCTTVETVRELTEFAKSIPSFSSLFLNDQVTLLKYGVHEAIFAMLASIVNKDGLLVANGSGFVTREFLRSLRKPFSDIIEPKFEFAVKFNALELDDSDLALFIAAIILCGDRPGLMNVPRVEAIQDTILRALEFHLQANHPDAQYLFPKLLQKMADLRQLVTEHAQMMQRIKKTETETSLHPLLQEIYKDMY
The experiment in a line: Transactivation of human GAL4-fused PPARdelta LBD expressed in African green monkey COS7 cells co-expressing 5Gal4 pGL3 TK Luc after overnight incubation by luciferase reporter gene assay. The class given is cell-based. The gist of the method: as §2

Series [9] concerns the target T4, Peroxisome proliferator-activated receptor gamma. This is another data set of the same source.

Among the data in ChEMBL document CHEMBL4020830, “Design, Synthesis, and Evaluation of a Novel Series of Indole Sulfonamide Peroxisome Proliferator Activated Receptor (PPAR) α/γ/δ Triple Activators: Discovery of Lanifibranor, a New Antifibrotic Clinical Candidate” (J Med Chem, 2018) are Activity, EC50 and Tmax values, retold here.

As usually defined, the EC50 is the concentration at which the effect is half-maximal. Broadly, the Tmax is the time at which the peak concentration occurs.

Structures are written as SMILES.

Regarding `O=C(O)CCCc1cc2cc(Cl)ccc2n1S(=O)(=O)c1ccc2ncsc2c1` [LANIFIBRANOR], the Activity in series [1] stood at 67%; in series [3] it was 55%; in [4] it was 113%; in [5], 12%. Also, the EC50 in series [2] is 1.54 µM; in [7] it was 1.48 µM; in [8] it was 0.866 µM; in series [9] it was 1.92 µM. For the same compound, the Tmax in [6] is 1 h.
As for `O=C(O)CCc1cc2cc(Cl)ccc2n1S(=O)(=O)c1ccccc1`, the Activity in [1] was 12%; in series [3], 27%; in series [4], 45%; in series [5] it was -6%. Also, the EC50 is 0.26 µM in [2] and 1.91 µM in series [8]. In addition, the time of peak concentration (Tmax) in [6] worked out at 1 h.
